Source: PMC10286293 (ACS Omega, 2023)

Columns and labels:
[1] = system: human colon cancer cells (SW480); test: In vitro anticancer activity, MTT assay; assay type: cell-based; conditions: SW480 (human rectal cancer cells), MTT, 24, 48, 72 h, dose-dependent
Summary of the method: (§1)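 Cells were grown in DMEM with 10% FBS, 1% penicillin and 1% streptomycin at 37 °C, 5% CO2, and used in log phase (85–95% confluent). They were seeded at 3 × 10^5 cells/mL, grown 24 h, then exposed to a range of test compound concentrations for 24, 48 or 72 h, with a positive control. MTT (5 mg/mL stock) was added for 4 h at 37 °C. Formazan was dissolved in DMSO and read at 490 nm after 10 min shaking, with blank-well correction.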

[2] = system: mice; conditions: cited from earlier work
[3] = system: S. pneumoniae; test: Antibacterial activity; assay type: cell-based, Streptococcus pneumoniae; conditions: Figure 9, trimethoprim vs compound 1 vs 5-fluorouracil
Summary of the method: (§2)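 Two-fold broth microdilution at ten concentrations (32, 16, 8, 4, 2, 1, 0.5, 0.25, 0.125, 0.0625 μg/mL) of test compound with bacterial suspension in medium. Medium-only and bacteria-plus-medium controls were included. Plates were incubated at 310 K for 24 h, and OD600 gave the MIC.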

[4] = system: S. dysenteriae; test: Antibacterial activity; assay type: cell-based, Shigella dysenteriae; conditions: Figure 9, trimethoprim vs compound 1 vs 5-fluorouracil
Summary of the method: as §2

[5] = system: S. aureus; test: Antibacterial activity; assay type: cell-based, Staphylococcus aureus; conditions: Figure 9, trimethoprim vs compound 1 vs 5-fluorouracil
Summary of the method: as §2

[6] = system: breast cancer cells (MDA-MB-231); test: In vitro anticancer activity, MTT assay; assay type: cell-based, human; conditions: MDA-MB-231 breast cancer cells, MTT, 24, 48, 72 h, dose-dependent
Summary of the method: as §1

[7] = system: P. aeruginosa; test: Antibacterial activity; assay type: cell-based, Pseudomonas aeruginosa; conditions: Figure 9, trimethoprim vs compound 1 vs 5-fluorouracil
Summary of the method: as §2

[8] = system: lung cancer cells (H1299); test: In vitro anticancer activity, MTT assay; assay type: cell-based, human; conditions: MTT, 24, 48, 72 h, dose-dependent
Summary of the method: as §1

[9] = Hygroscopicity test; assay type: physicochemical; conditions: for percentage weight gain on the first day: 298 K, relative humidity 90 ± 5%; for hygroscopicity class (Chinese Pharmacopoeia): by weight gain
[10] = Intrinsic dissolution rate in pure water; assay type: physicochemical; conditions: 310 K, 100 rpm

O=c1[nH]cc(F)c(=O)[nH]1 [5-fluorouracil]
inhibition effect on cancer cells [1]: significant inhibition effect
oral LD50 [2]: 220 mg/kg
antibacterial activity, comparison in words [3]: the greatest
antibacterial activity, comparison in words [4]: the greatest
antibacterial activity, comparison in words [5]: the greatest
inhibition effect on cancer cells [6]: significant inhibition effect
antibacterial activity, comparison in words [7]: the greatest
inhibition effect on cancer cells [8]: significant inhibition effect
percentage weight gain on the first day [9]: 0.19%
hygroscopicity class (Chinese Pharmacopoeia) [9]: slightly hygroscopic (slightly hygroscopic ≥ 0.2%)

COc1cc(Cc2cnc(N)nc2N)cc(OC)c1OC [trimethoprim]
oral LD50 [2]: > 5300 mg/kg
antibacterial activity, comparison in words [5]: greater than that of compound 1
IDR (intrinsic dissolution rate) [10]: 0.039 mg cm^–2 min^–1
percentage weight gain on the first day [9]: 0.20%
hygroscopicity class (Chinese Pharmacopoeia) [9]: slightly hygroscopic (slightly hygroscopic ≥ 0.2%)
